Measured values of several laboratories.
Protocols differ between the studies behind these lines.

The clearance of `O=C(CS(=O)(=O)O)Nc1ccc(N2CCOCC2)c(Br)c1` is reported as 62 mL/min/kg (CD-1 mouse; blood; intravenous; 2 mg/kg).
`CC(C)N1Cc2cc(C(F)(F)F)ncc2C2=CN=C(NCc3c(F)ccc4c3CCO4)N3C=NC(C1=O)C23` (stereo not drawn) gave a clearance of 1.71 mL/min/kg (male CD-1 mouse; plasma; intravenous; 2 mg/kg).
The clearance of `CC(C)(C)c1ccc(O)c(CN(Cc2cc(C(C)(C)C)ccc2O)C2CCC(NC(N)=O)CC2)c1` (stereo not drawn) is reported as 32.3 mL/min/kg (male C57BL/6 mouse; plasma; oral; 10 mg/kg; single dose).
For `C=C(C[C@H](N)C(=O)O)C(=O)NCc1ccc(F)cc1`, the clearance was 29.4 mL/min/kg (male CD-1 mouse; plasma; intravenous; 2.5 mg/kg).
With `CN(C)C/C=C/C(=O)Nc1ccc(O[C@@H]2CCC[C@@H](Nc3ncc(Cl)c(-c4c[nH]c5ccccc45)n3)C2)cc1` the clearance was 24.9 mL/min/kg (male Swiss mouse; plasma; intravenous; 3 mg/kg).
The clearance of `CCO[C@H]1CCN(Cc2c(OC)cc(C)c3[nH]ccc23)[C@H](c2ccc(C(=O)O)cc2)C1` is reported as 16 mL/min/kg (C57BL/6 mouse; plasma; intravenous; 1 mg/kg).
For `CCc1cc(OC)c2nccc(N3CCc4c(cc(Cn5ccnc5)cc4-c4cn(C)nc4C(F)(F)F)C3=O)c2c1`, the clearance was 16 mL/min/kg (male CD-1 mouse; plasma; intravenous; 3 mg/kg).
The clearance of `Cc1c(Br)cc(NC(=O)C(c2ccccc2)S(=O)(=O)O)cc1Br` (stereo not drawn) is reported as 34.9 mL/min/kg (CD-1 mouse; blood; intravenous; 2 mg/kg).
`CC(C)c1cnn2c(NCc3ccccc3)cc(NC[C@H]3CCNC[C@@H]3O)nc12` has a clearance of 78 mL/min/kg (male CD-1 mouse; plasma; intravenous; 10 mg/kg).
The clearance of `CNC(=O)c1cc(OC)cc2c(N3CCc4c(cc(Cn5ccnc5)cc4-c4cn(C)nc4C(F)(F)F)C3=O)ccnc12` is reported as 15 mL/min/kg (male CD-1 mouse; plasma; intravenous; 3 mg/kg).
For `COc1ccc2cc(CCC[18F])ccc2c1`, the clearance was 0.25 mL/min (male BALB/c mouse; plasma; intravenous).
`Cc1noc(C)c1-c1ccc2nc(-c3cnn(CC(C)(C)O)c3)nc(N3CCOC[C@@H]3c3ccccc3)c2c1` gave a clearance of 7.3 mL/min/kg (CD-1 mouse; plasma; intravenous; 2 mg/kg).
`O=C1C2N=CN3C(NCc4c(F)ccc5c4CCO5)=NC=C(c4cnc(C(F)(F)F)cc4CN1CC(F)F)C23` (stereo not drawn) gave a clearance of 0.59 mL/min/kg (male CD-1 mouse; plasma; intravenous; 2 mg/kg).
`CCc1cc(C(=O)NC)c2nccc(N3CCc4c(cc(Cn5ccnc5)cc4-c4cn(C)nc4C(F)(F)F)C3=O)c2c1` gave a clearance of 12 mL/min/kg (male CD-1 mouse; plasma; intravenous; 3 mg/kg).
`COc1nc(-c2cc(C)c(N[C@@H](C)c3ccc(F)cc3)nn2)ccc1-n1cnc(C)c1` has a clearance of 3.9 mL/min/kg (male CD-1 mouse; plasma; intravenous; 1 mg/kg; single dose).
`CC[C@H](C)[C@@H]1NC(=O)[C@@](C)(NC(=O)[C@H](CCCNC(=N)N)NC(=O)[C@H](CC(C)C)NC(=O)[C@@H](NC(=O)[C@H](CCC(N)=O)NC(=O)[C@H](CC(C)C)NC(C)=O)[C@@H](C)O)CCCC=CCCC[C@@](C)(C(=O)N[C@@H](CC(C)C)C(=O)N[C@@H](Cc2ccc3ccccc3c2)C(N)=O)NC(=O)[C@H](CCCNC(=N)N)NC(=O)[C@H](CCC(N)=O)NC1=O` has a clearance of 0.96 mL/min/kg (male BALB/c mouse; plasma; intravenous; 15 mg/kg).
`CNCCN(C)c1cc(C#N)cc(CCc2cc(C)cc(N)n2)c1` gave a clearance of 184 mL/min/kg (male BALB/c mouse; plasma; intravenous; 2 mg/kg).
For `NCC1CCN(c2nc(-c3ccncc3)nc3sc4c(c23)CCCC4)CC1`, the clearance was 38 mL/min/kg (female CD-1 mouse; plasma; intravenous; 10 mg/kg).
